Bioassay records: PubChem, several laboratories
PERK inhibitor: human PERK inhibition, primary cell-based screen; Q9NZJ5; CHO PERK-DD fusion, SEAP luminescence translation reporter; inhibition, % at 5.6 µM; actives 0.17% (n = 220,000); AID 1416;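 active = inhibition above the mean inhibition of all tested compounds plus 3 SD, set separately per screening campaign, cut at about 2.9% in these data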;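 note: PERK kinase domain activated by AP20187 dimerizer at 100 nM; 0% = DMSO with dimerizer and 100% = rapamycin at 8.4 µM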
AHR activator: activators of human aryl hydrocarbon receptor; AID 2796; P35869; AHR-responsive luciferase reporter cells, luminescence; activation, % at 5 µM; actives 2.5% (n = 320,000); in the data active = activation above about 47%;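 note: 0% = vehicle wells and 100% = reference agonist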
Target sequence (P35869 whole entry, looked up): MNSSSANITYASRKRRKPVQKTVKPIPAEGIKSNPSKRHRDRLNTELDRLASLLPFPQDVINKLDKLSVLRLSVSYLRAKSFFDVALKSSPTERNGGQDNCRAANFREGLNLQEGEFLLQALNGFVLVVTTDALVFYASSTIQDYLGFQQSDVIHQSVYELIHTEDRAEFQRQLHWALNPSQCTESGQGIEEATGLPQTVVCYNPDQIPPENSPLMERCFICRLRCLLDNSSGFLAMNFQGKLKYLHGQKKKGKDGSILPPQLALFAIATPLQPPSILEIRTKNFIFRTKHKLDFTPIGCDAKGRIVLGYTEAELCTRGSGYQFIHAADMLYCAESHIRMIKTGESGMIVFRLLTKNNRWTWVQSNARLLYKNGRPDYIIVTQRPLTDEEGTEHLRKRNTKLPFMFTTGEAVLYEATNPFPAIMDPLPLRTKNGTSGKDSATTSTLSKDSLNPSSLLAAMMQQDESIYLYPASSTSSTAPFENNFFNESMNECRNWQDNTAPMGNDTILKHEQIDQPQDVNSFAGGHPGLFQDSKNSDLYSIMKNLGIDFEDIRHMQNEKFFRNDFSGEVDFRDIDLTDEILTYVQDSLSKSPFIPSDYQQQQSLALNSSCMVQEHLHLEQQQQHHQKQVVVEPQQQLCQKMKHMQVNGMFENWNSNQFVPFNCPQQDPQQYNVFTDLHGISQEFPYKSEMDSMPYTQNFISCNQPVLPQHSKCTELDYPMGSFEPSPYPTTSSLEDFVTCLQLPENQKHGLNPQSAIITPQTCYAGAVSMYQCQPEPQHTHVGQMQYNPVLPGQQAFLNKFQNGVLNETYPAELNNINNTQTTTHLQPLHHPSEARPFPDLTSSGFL
NF-kB neuron act: NF-kB expression increase, human neuronal cells; AID 1239; fold change at 12.5 µM; actives 1.6% (n = 190,000); NF-kB reporter expression; stronger effect = higher value; in the data active = fold change above about 3.3
APP 5'UTR act: APP 5'UTR luciferase reporter activation. SH-SY5Y APP 5'UTR luciferase reporter, luminescence; zero percent = DMSO vehicle wells. activation, % at 2 µM. actives 1% (n = 190,000);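 active = activation above a set limit, based on mean plus 3 SD of controls, cut at about 140% in these data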
STAT1 act: increases IFN-gamma driven STAT1 reporter signal | NIH 3T3 STAT1-luciferase reporter, luminescence; 100% = IFN-gamma alone, no compound | activation (% of control), % at 5.5 µM | actives 2.6% (n = 200,000);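 active = activation above the screen-wide mean activation plus 3 SD, cut at about 130% in these data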;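 note: raw ratio to IFN-gamma control signal so 100% means no change and 0% no light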
Mdm2 ligase inh: blocks human Mdm2 ubiquitin ligase activity. cell-based MDM2 ubiquitination luciferase reporter, 2 h; 0 = plate control, 100 = twice control, blank-subtracted. actives 0.11% (n = 210,000). signal enhancement, % at 5 µM;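 active = signal enhancement of 30% or more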;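 note: luminescence tracks abundance of the self-degrading MDM2-luciferase fusion protein; higher signal means inhibition of MDM2 E3 ligase activity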
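System: stable MDM2–luciferase fusion reporter cells / Input: 2000 cells seeded into each well / Schedule: 4 h settle plus 2 h compound, 37 °C / Compound: single-point 5 µM / Buffer or medium: cells held in DMEM / Benchmarks: control and blank well means / Evaluation: percent signal gain over controls, blank-subtracted / Measured by: luciferase luminescence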
* hit, by the source's call; / = no result shown. An excerpt weighted towards active compounds, which were near 4.5% of everything screened.

SMILES	PERK inhibitor	AHR activator	NF-kB neuron act	APP 5'UTR act	STAT1 act	Mdm2 ligase inh
CC(C)COc1cccc(C(=O)Nc2ccc(S(=O)(=O)N3CCOCC3)cc2)c1	-0.5	0.8	0.62	-7.0	106.5	1.6
CCOC(=O)c1ccc(OC(=O)CCCCCN=C(N)N)cc1	/	-4.2	/	/	/	/
C=CCn1c(C2CCCCC2)n[nH]c1=S	0.6	-0.8	1.33	12.3	102.8	-16.9
O=C(O)CN1C(=O)/C(=C2\C(=O)N(Cc3ccccc3Cl)c3ccccc32)SC1=S	/	60.1*	/	/	/	/
C[C@@H](NC(=O)[C@@H]1Cc2ccccc2CN1C(=O)OC(C)(C)C)C(=O)NCC1CCCO1 (stereo partly drawn)	/	-0.7	/	/	/	/
COC(=O)N/N=C/c1cc(Cl)cc(Cl)c1OCc1ccccc1	0.2	61.8*	1.05	-11.3	104.1	-1.7
CCCNC(=O)C1CCN(S(=O)(=O)c2cccc3nonc23)CC1	0.0	-0.7	1.02	-0.3	98.3	10.3
Fc1ccc(OCc2nc3ccccc3s2)cc1	1.1	34.3	5.15*	269.2*	136.3*	-23.5
O=C(O)c1ccc(-c2noc(-c3cccc(Cl)c3)n2)cc1	/	7.1	/	/	/	/
COc1ccc(Cl)c2sc(NC(=O)C3=COCCO3)nc12	/	45.0	/	/	/	/
COC(=O)Nc1ccc2c(c1)Nc1ccccc1CC2	/	3.4	/	/	/	/
CCCn1nnc(NC(=O)/C=C/c2ccccc2)n1	0.1	24.3	1.44	-6.5	109.7	-1.5
N/C(=N\OC(=O)Cc1cccs1)c1ccc(Br)cc1	-0.3	-2.4	2.45	44.6	123.1	-4.4
COC(=O)[C@H](CC(C)C)NC(=O)N1CCN(c2cccc(C(F)(F)F)c2)CC1	-0.4	1.8	0.98	3.6	102.3	-6.9
CCc1ccc(NC(=O)CSc2nnc(Cn3c(=O)sc4ccccc43)n2C)cc1	0.0	78.0*	1.5	-8.8	99.7	-8.9
CCOc1ccccc1NC(=O)n1ncc2c(C)cccc21	/	47.9*	/	/	/	/
CCCOc1ccc(-c2cnc(N)s2)cc1	0.0	0.3	2.21	87.7	133.4*	-15.6
CCOc1ccc(NC(=S)NCCCn2ccnc2)cc1	0.1	1.1	0.98	9.1	104.2	-5.7
Cc1ccc(C)c(OCc2nc(-c3cccnc3)no2)c1	1.4	2.7	0.57	0.5	103.9	-14.2
CCN1C(=O)[C@H]2[C@@H](c3ccc(-c4ccc(Cl)c(Cl)c4)cc3)N[C@@](Cc3ccccc3)(C(=O)OC)[C@H]2C1=O	/	3.6	/	/	/	/
C/C(=N\N=C(N)N)c1ccc(C)c(C)c1	0.1	59.4*	/	/	/	2.4
O=Cc1ccc(C(=O)OCC(=O)Nc2ccc(F)cc2F)cc1	/	0.7	/	/	/	/
COc1ccccc1OCC(=O)N/N=C/c1c(O)ccc2ccccc12	/	50.6*	/	/	/	/
CNc1ncc(C(=O)c2ccc(-c3ccccc3)cc2)s1	-0.3	13.6	/	/	/	/
O=C(NC(=S)Nc1cc(-c2nc3ccccc3[nH]2)ccc1Cl)c1ccc2c(c1)OCO2	0.0	83.6*	2.22	-6.8	144.3*	-16.8
SMILES	PERK inhibitor	AHR activator	NF-kB neuron act	APP 5'UTR act	STAT1 act	Mdm2 ligase inh
Nc1cccn2c(-c3ccc(Cl)cc3)cnc12	1.0	70.2*	8.47*	138.4*	128.1	-10.1
Nc1[nH]n(-c2ccccc2)c(=O)c1N=Nc1ccccc1[N+](=O)[O-]	0.7	2.6	1.55	90.5	139.1*	-18.9
Cc1ccc(NC(=O)N2C(=O)C3(OCCO3)c3ccccc32)cc1	1.1	14.5	2.22	90.7	138.1*	1.7
Nc1nc(Nc2ccccc2)nc2ccccc12	-1.5	41.7	5.46*	154.9*	105.2	-18.6
O=C(Nc1nnc(C2CCCCC2)s1)c1cccs1	0.9	76.5*	2.37	30.8	116.6	-8.9
COc1ccc(C(C)(C)C)cc1NC(=O)Nc1ccc2c(c1)OCO2	-0.1	78.9*	1.09	0.7	106.7	4.1
COC(=O)C1C(=O)c2c([nH]c(C(=O)OC3CCCC3C)c2C)CC1C (stereo not drawn)	-0.5	18.7	3.01	156.6*	138.1*	-1.1
CCN(CC)c1ccc(/C=N/NC(=O)c2ccc(Br)o2)cc1	-0.3	88.1*	4.32*	95.7	138.5*	-16.5
O=C1CCCC(O)=C1N=Nc1ccc2c(c1)OCO2	0.5	5.8	1.35	84.6	110.2	/
Cc1ccc(/C=C/c2nnc(-c3ccc(C)cc3)o2)cc1	0.6	-1.7	1.73	2.9	101.5	3.4
CCNC(C(=O)c1c[nH]c2c(CC)cccc12)c1ccccc1 (stereo not drawn)	/	-0.5	/	/	/	/
O=C1CC(C(=O)Nc2ccccc2)S/C(=N\NC(=O)c2ccccc2Cl)N1 (stereo not drawn)	-0.6	4.1	0.89	12.3	89.8	-26.0
